# Screens from PubChem BioAssay.
# PfG6PD inh = PfG6PD enzyme inhibitors, primary screen, biochemical, fluorescence intensity, uHTS; glucose-6-phosphate dehydrogenase-6-phosphogluconolactonase (Plasmodium falciparum 3D7); inhibition, % at 20 µM; PfGluPho enzyme, NADPH resazurin-diaphorase fluorescence; actives 0.78% (n = 350,000);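 active means inhibition reaching at least a set limit at 20 µM in the primary screen, cut at about 59% in these data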;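 further: 0% = DMSO wells with substrate and 100% = DMSO wells lacking glucose-6-phosphate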
# HKDC1 inh = HKDC1 hexokinase inhibitors, primary screen, biochemical, fluorescence, uHTS | Q2TB90 | recombinant HKDC1, G6PDH/diaphorase resazurin coupled fluorescence | inhibition, % at 20 µM | actives 0.16% (n = 340,000) | AID 493160, 2011;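 active means inhibition above about 35% when tested at 20 µM, limit read from the data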;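 further: plate controls were DMSO wells with enzyme for no effect and DMSO wells lacking enzyme for full effect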
# Target sequence (Q2TB90 whole entry, looked up): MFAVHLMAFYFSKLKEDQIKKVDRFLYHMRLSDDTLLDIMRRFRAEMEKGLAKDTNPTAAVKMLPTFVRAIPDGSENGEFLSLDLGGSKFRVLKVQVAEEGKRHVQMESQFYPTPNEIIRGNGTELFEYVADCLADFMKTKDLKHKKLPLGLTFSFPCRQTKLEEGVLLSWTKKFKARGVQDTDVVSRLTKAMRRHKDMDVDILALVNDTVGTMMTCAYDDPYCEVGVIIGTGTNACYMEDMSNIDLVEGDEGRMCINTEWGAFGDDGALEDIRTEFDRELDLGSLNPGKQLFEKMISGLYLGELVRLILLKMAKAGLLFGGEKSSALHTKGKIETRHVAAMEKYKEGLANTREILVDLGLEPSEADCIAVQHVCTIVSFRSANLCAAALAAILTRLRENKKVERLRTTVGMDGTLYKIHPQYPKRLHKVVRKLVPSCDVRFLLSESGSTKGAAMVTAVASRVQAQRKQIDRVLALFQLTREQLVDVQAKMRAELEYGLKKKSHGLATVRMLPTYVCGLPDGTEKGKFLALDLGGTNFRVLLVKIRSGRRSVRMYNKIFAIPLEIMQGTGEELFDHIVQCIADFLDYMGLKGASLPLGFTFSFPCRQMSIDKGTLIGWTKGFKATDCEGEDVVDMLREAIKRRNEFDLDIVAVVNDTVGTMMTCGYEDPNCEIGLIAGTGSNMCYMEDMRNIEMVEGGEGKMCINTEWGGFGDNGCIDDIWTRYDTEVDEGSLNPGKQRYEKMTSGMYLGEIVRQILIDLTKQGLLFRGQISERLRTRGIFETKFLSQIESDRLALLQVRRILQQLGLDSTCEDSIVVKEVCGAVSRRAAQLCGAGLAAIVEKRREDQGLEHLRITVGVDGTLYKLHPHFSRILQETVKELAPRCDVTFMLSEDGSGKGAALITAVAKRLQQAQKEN
#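 Material: recombinant HKDC1 hexokinase; Amount: HKDC1 at 5 µg/mL; Medium: Tris pH 8.0 buffer with MgCl2, Tween-20, BSA, BME; Schedule: 90 min reaction incubation at room temperature, dark; Technique: coupled resazurin fluorescence, excitation 525 nm, emission 613 nm.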
# Diaphorase act = compounds boosting diaphorase resazurin reduction – biochemical, uHTS, resorufin fluorescence, counter-screen for diaphorase-coupled primary assays, primary screen; Diaphorase/resazurin coupled assay, 16 min; active compounds read high; 1 = vehicle wells, 0 = NADH-free wells; activation factor at 20 µM; actives 0.005% (n = 190,000); AID 1229, 2008;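 active means diaphorase activity raised at least twofold by the compound at 20 µM; inactive means activation factor below 2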
#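 Assay system: Purified diaphorase enzyme from Clostridium kluyveri | Amount: Enzyme 0.07 U/mL final | Dosing: Compound 20 µM once, DMSO 1% | Timing: 16 min reaction at room temperature | Detection: Fluorescence, excitation 544 nm and emission 590 nm | Evaluation: Higher resorufin formation from activation or reduction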
# Diaph inh CS = diaphorase inhibitors and chemical oxidizers, primary screen, counter-screen for diaphorase-coupled primary assays, biochemical, uHTS, resorufin fluorescence. diaphorase resazurin-to-resorufin fluorescence, NADH, 16 min; bacterial (C. kluyveri) enzyme, not human. inhibition, % at 20 µM. AID 1217, 2008. actives 0.69% (n = 190,000);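 active means primary screen inhibition at 20 µM above a set limit, cut at about 50% in these data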;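 further: plate controls were DMSO with full reaction for no effect and wells lacking NADH for full effect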
#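 Benchmarks: positive control wells lacking NADH, neutral wells with DMSO only. System: bacterial diaphorase enzyme (C. kluyveri). Input: 0.14 U/mL diaphorase, enzyme working solution. Detection: resorufin fluorescence, excitation 544 nm, emission 590 nm. Times: 16-min room-temperature incubation before reading.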
# G6PDH CS = L. mesenteroides G6PDH inhibitors, counter-screen for G6PDH-coupled screening assays, biochemical, Leuconostoc mesenteroides enzyme; glucose-6-phosphate dehydrogenase [Leuconostoc mesenteroides]; Purified L. mesenteroides G6PDH, diaphorase/resazurin coupled fluorescence, 45 min; inhibition, % at 5 µM; actives 0.12% (n = 200,000); AID 1020, 2008; in the data active means inhibition above about 50%
# HKDC1 act conf2 = HKDC1 hexokinase activators, confirmation, biochemical, single concentration; shares compounds with HKDC1 inh; recombinant HKDC1, G6PDH/diaphorase resazurin fluorescence; active compounds read low; inhibition, % at 20 µM; actives 14% (n = 740); AID 504708, 2011;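 active means inhibition at or below a set negative limit, negative inhibition meaning the enzyme was activated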
# * = called active by the depositor; . = not tested or not shown. In the library only some 1.2% were active in any assay of this set; here they are far more common.
SMILES,PfG6PD inh,HKDC1 inh,Diaphorase act,Diaph inh CS,G6PDH CS,HKDC1 act conf2
CCC(C)C(=O)C(=O)N1CCC(n2nccc2NC(=O)CCOc2ccccc2)CC1 (configuration not stated),18,.,.,.,.,.
CCC1=NN2C(=N)/C(=C\c3ccc(OCc4cc(=O)n5nc(CC)sc5n4)c(OC)c3)C(=O)N=C2S1,-3,34,0.5,54*,0,23
O=C(NCCOc1ccccc1)C(=O)NCC1CCCO1 (configuration not stated),3,5,0.9,14,17,.
C=CC1=C(C(=O)O)N2C(=O)C(NC(=O)Cc3ccccc3)C2SC1 (configuration not stated),10,40*,0.8,18,0,-8
CCCCNC(=S)N(CCCO)Cc1cc2cc3c(cc2[nH]c1=O)OCO3,-5,.,.,.,.,.
CN(C)CCSc1nc2cc(S(=O)(=O)N3CCCCC3)ccc2o1,-3,-3,.,.,.,.
CN1C(=O)CC(NNC(=O)c2ccccc2)C1=O (configuration not stated),2,-7,0.8,17,2,.
CC1=C(C)/C(=N\OC(=O)/C=C/c2ccccc2)C=CC1=O,30,13,0.9,12,8,.
Cc1nc(-c2ccc(F)cc2)c(CC(=O)N2CCN(S(=O)(=O)c3cccc(F)c3)CC2)s1,0,6,.,.,.,.
Cc1ccc(N=Cc2cc(Cc3ccccc3Cl)cc([N+](=O)[O-])c2O)c(O)c1,58,30,0.8,17,47,30
O=C(C1CC1)N1CCc2cc(S(=O)(=O)N3CCOCC3)ccc21,-11,-7,1,1,8,.
CCN(CC)C(=O)c1ccc(C(=O)c2c(C)cc(C)cc2C)cc1,-11,39*,0.9,11,19,-40*
CC(NNC(=S)N1CCN(c2ccccn2)CC1)c1nccc2ccccc12 (configuration not stated),-3,-42,.,.,.,-75*
O=C(N/N=C/c1cccc([N+](=O)[O-])c1)c1nc2ccccc2c(=O)[nH]1,6,-1,.,.,.,.
CC(C)c1ccc(S(=O)(=O)/N=C2/C=C(Sc3ncn[nH]3)C(=O)c3ccccc32)cc1,104*,64*,0.8,24,22,61
CCc1ccc(S(=O)(=O)Nc2ccc(O)c3ccccc23)cc1,10,44*,.,.,.,20
Cc1ccc(S(=O)(=O)N2CCN(C(=O)CN3C(=O)NC4(CCCCC4)C3=O)CC2)c(C)c1,-12,38*,.,.,.,-18
S=c1[nH]c(-c2ccccc2)cn1/N=C/c1ccccc1Br,35,3,0.5,46,-6,.
Cc1nonc1C(=O)N/N=C/c1ccc(O)cc1O,-29,-36,.,.,-8,-34*
O=C1C(=Cc2ccc(Br)o2)C(=O)c2ccccc21,-4,36*,0.4,64*,-16,36
S=C(NCCc1ccc(Cl)cc1)NCc1ccccc1,-3,-63,.,.,.,-12
CN(C)CCNC(=O)c1cccc2nc3cccc(F)c3nc12,-2,-1,.,.,.,.
Cc1sc(-c2ccccn2)nc1OC(=O)c1ccc(F)cc1F,16,-50,0.9,9,1,-27
O=c1c2ccccc2nc2n1CCC2,14,82*,0.9,15,3,67
CC(C)(C)NS(=O)(=O)c1ccc(CCC(=O)N2CCCC2)cc1,-11,-2,1.1,-13,5,.
SMILES,PfG6PD inh,HKDC1 inh,Diaphorase act,Diaph inh CS,G6PDH CS,HKDC1 act conf2
C[C@H](NC(=O)C1CCN(S(=O)(=O)c2ccccc2)CC1)C(=O)NC1CC1,-22,.,.,.,.,.
O=S(=O)(Nc1ccc(O)c2ccccc12)c1ccc(F)cc1,33,43*,.,.,.,6
Nc1nc2ccccc2n1/N=C/c1ccc2c(c1)OCO2,36,1,.,.,.,.
Cc1ccccc1C(=O)Nc1nc(=S)ss1,49,-4,0.9,6,2,.
Cc1nc2c(c(=O)c3ccccc3n2C)c(=O)n1-c1ccccc1,43,51*,.,.,.,56
Cc1cc(C)n2cc(CSc3nnc(-c4ccccc4)c(-c4ccccc4)n3)nc2n1,29,38*,.,.,.,38
CCOC(=O)c1c(NC(=O)CSc2nnnn2-c2ccc(OC)cc2)sc(C)c1C,90*,-48,1,4,5,-42*
COc1ccc(OC)c2[nH]c(=O)c(CCNC(=O)c3ccc(S(=O)(=O)N4CCCC4)cc3)cc12,14,33,0.5,51*,5,32
CS(=O)(=O)c1ccc(Cl)c(NC(=O)C2CCN(S(=O)(=O)c3cccs3)CC2)c1,3,-3,.,.,.,.
Cc1ccc(C(=O)CSc2n[nH]c(-c3ccco3)n2)cc1C,10,31,0.5,54*,9,31
CCn1cc(CNC(=O)C2CCC(=O)N(C3CCCCCC3)C2)cn1 (configuration not stated),10,-7,.,.,.,.
CC(CCC(=O)NN)C1CCC2C3CCC4CC(O)CCC4(C)C3CCC12C (configuration not stated),-23,1,.,.,.,.
COc1ccc(CCn2c(Br)nc3c2c(=O)[nH]c(=O)n3C)cc1,-4,-1,1.1,-11,-5,.
COc1ccc(NC(=O)CSc2ccc(-c3ccco3)nn2)cc1OC,44,43*,.,.,.,44
Cc1ccc(-c2nc(NC(=O)CSc3cc(C)c4ccccc4n3)ns2)cc1,1,57*,0.3,66*,4,-2
O=C(CSc1nnc(CCCN2C(=O)c3cccc4cccc(c34)C2=O)n1-c1ccccc1)N1CCCCC1,6,37*,0.3,72*,-27,48
CCC(C)(C)C1CCC2(CC1)NC(=O)N(CC(=O)N(C)Cc1ccc3c(c1)OCCO3)C2=O (configuration not stated),11,9,.,.,.,.
COc1cccc(C(=O)NCC(c2ccco2)N2CCc3ccccc3C2)c1 (configuration not stated),18,35,.,.,.,0
C/C=C/c1ccc2c(c1)O[C@H](CN(C)C(=O)NC1CCCC1)[C@H](C)CN([C@H](C)CO)S2(=O)=O,-9,.,.,.,.,.
COc1ccc2cc(CCNC(=O)c3ccc(S(=O)(=O)N4CCCC4)cc3)c(=O)[nH]c2c1,8,33,.,.,.,60
Cn1c(-c2ccccc2)c(C(=O)CC#N)c2ccccc21,-40,-45,1,2,-1,-42*
COc1ccc(OC)c(NC(=O)CSc2ccc(-c3ccco3)nn2)c1,53,43*,.,.,.,38
O=C(N=Nc1c(O)[nH]c2ccc([N+](=O)[O-])cc12)c1ccccc1Cl,5,13,.,.,.,.
CC1CCCC(NC(=O)c2cccc(S(=O)(=O)N3CCOCC3)c2)C1C (configuration not stated),-4,.,.,.,.,.
CC(C)(C)N=C1NN=C(c2ccc(S(=O)(=O)N3CCCCC3)cc2)CS1,19,-67,.,.,.,-32
